Most compounds without a hit are left out; they make up all but 6.8% or so of the library.
HSF1 inh = HSF1 inhibition; NIH3T3-HGL HSE-luciferase, MG132-induced, luminescence 8 h; stronger effect = lower value; activity change, negative = inhibition, % at 7.5 µM (by protocol); actives 0.77% (n = 300,000); AID 2098;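 active = more than half of replicate wells show activity change below -50%, luminescence cut by over half; inconclusive = some wells, but at most half, below -50%; inactive = no replicate well below -50%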;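 note: luciferase reports HSF-1 transcriptional activity via heat shock element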
HSF-1 act = increases HSF-1 driven luciferase reporter signal. activation, % at 9 µM. actives 1.7% (n = 300,000). NIH3T3-HGL HSF-1 luciferase reporter, MG132, 8 h; 100% = twice DMSO control signal. AID 504408;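 active = mean replicate activation of at least 50% with a set share of replicates each reaching 50%; inconclusive = only one of those two conditions met; inactive = mean below 50% and too few replicates reaching it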
PHOSPHO1 block = blocks human PHOSPHO1 phosphatase activity; Q8TCT1; recombinant PHOSPHO1, absorbance phosphatase assay; inhibition, % at 13.3 µM; actives 1.1% (n = 290,000); AID 1565; in the data active = inhibition above about 60%
HCV core dimer = HCV core protein dimerization inhibition; TR-FRET GST/Flag-core106 dimerization, 1536-well; inhibition, % at 5 µM; actives 0.33% (n = 300,000);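 active = inhibition above the mean of all tested compounds plus 3 SD, set per screening campaign, cut at about 45% in these data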
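Test system: GST/Flag-tagged HCV core106 proteins; Medium: KF-containing HEPES buffer, pH 7.45, DTT, CHAPS, BSA; Times: compound-protein-antibody incubation 4 h at 22.5 °C; Detection: TR-FRET 671 and 617 nm emission; Benchmarks: wells lacking GST-core106 and wells with excess unlabelled core106.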
AI-2 QS modul = modulates the Vibrio harveyi AI-2 quorum sensing system; Vibrio harveyi JMH597 AI-2 luminescence/OD600 ratio, 9 h; stronger effect = lower value; strain lacks LuxN and CqsS sensors; 0 = neutral-control median; activity change, % at 7.5 µM; actives 0.4% (n = 300,000); AID 2094; in the data active = activity change below about -75%, passing the limit was not always enough; inconclusive = no clear call, values can overlap the other calls;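 note: luminescence divided by OD600 gain over 9 h not by final OD600 alone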
ALR inh = inhibitors of human sulfhydryl oxidase ALR; P55789; purified ALR, DTT oxidation, H2O2 HRP-luminol luminescence; inhibition, % (test concentration not listed); actives 3.8% (n = 290,000);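 active = mean replicate inhibition above about 79%, with every replicate also reaching it, limit read from the data; inconclusive = only one of the two criteria met; inactive = mean below limit and not every replicate reaching it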
Target sequence (P55789 whole entry, looked up): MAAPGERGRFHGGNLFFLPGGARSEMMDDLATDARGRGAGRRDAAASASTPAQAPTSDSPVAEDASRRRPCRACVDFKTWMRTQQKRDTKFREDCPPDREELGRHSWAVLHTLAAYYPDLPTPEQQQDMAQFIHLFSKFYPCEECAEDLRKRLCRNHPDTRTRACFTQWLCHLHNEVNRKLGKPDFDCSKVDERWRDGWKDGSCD
Hits are given with their value; n = inactive; u = inconclusive; x = no result shown.

SMILES	HSF1 inh	HSF-1 act	PHOSPHO1 block	HCV core dimer	AI-2 QS modul	ALR inh
Cc1ccc(-c2nnc(SCC(=O)N3CCCC3)o2)cc1C	n	n	92.4	n	n	99.2
CCO[C@H]1OC(C(=O)NC2CC2)=C[C@@H](c2coc3ccccc3c2=O)[C@@H]1CCCO	n	n	n	n	n	x
Cc1ccc2oc(=O)c(/C=C(\O)CC(C)C)nc2c1	n	n	n	n	n	82
CCOC(=O)C(=NCCCN(C)C)NNc1ccc(Br)cc1	n	n	n	n	n	99.0
CC(C)N(Cc1nccn1C)C(=O)c1cc(COc2ccc(F)cc2Cl)on1	n	n	n	n	n	n
Cc1ccc2c(c1)N(C(=O)CCC(=O)NCCCN1CCOCC1)CCO2	n	n	n	n	n	n
O=C(CSc1ncnc2ccccc12)Nc1ccc2c(c1)OCCO2	n	n	n	n	n	94.8
COc1cc(OC)c(OC)cc1/C=N/n1c(COc2ccccc2)n[nH]c1=S	n	n	n	n	n	n
Cc1nnsc1-c1c(C(=O)N2CCOCC2)c(C)nn1-c1ccc(Cl)cc1	n	n	n	n	n	n
O=C1OCC(Cn2c3ccccc3c3ccccc32)O1 (configuration not stated)	n	n	77.6	n	n	n
Cc1cccc(C)c1NC(=S)NC(C)(C)CO	n	n	n	n	n	x
COc1ccc(-c2cc(C(=O)NCCN3CCOCC3)no2)cc1OC	n	n	n	n	n	n
CCOc1ccccc1N1CCN(C(=S)Nc2ccc(S(=O)(=O)Nc3ncccn3)cc2)CC1	n	n	n	n	n	n
Cc1ccc(Sc2ncccc2NC(=O)c2ccccc2Cl)cc1	n	n	n	n	n	n
O=C1C(=O)N(c2ccc(O)cc2)C(c2ccccc2[N+](=O)[O-])/C1=C(\O)c1ccccc1 (configuration not stated)	n	n	n	n	n	85
CC1CCN(C(=O)/C=C/c2ccc(C(C)(C)C)cc2)CC1	n	n	n	n	-89	n
S=c1[nH]ncn1/N=C/c1ccccc1	n	n	89	n	n	98
CC(=O)/C(=N/Nc1cccc(Cl)c1)N1CCOCC1	n	n	n	n	n	98
Cc1ccc(OCCSc2ncccn2)c(C)c1	n	62	n	x	n	x
CCc1ccc(/C=N/Nc2ncnc3nc[nH]c23)cc1	n	n	n	n	n	81
COc1cc(NC(=O)c2cccc([N+](=O)[O-])c2)ccc1NC(=O)c1ccco1	n	n	n	n	n	n
C=CCOc1ccc(C(c2c(O)nc(SC)[nH]c2=O)c2c(O)nc(SC)[nH]c2=O)cc1	n	n	x	n	n	90
C/C(=C\c1ccccc1)C(=O)Nc1ccc(Cl)cn1	n	n	n	n	n	n
CC(=O)Nc1ccc(NC(=O)CSc2ncc(C(=O)Nc3ccc(F)cc3)c(=O)n2C)cc1	n	n	x	n	n	99
O=C(CCc1c[nH]c2ccccc12)N1CCN(c2ccc(F)cc2)CC1	n	n	n	n	n	n
SMILES	HSF1 inh	HSF-1 act	PHOSPHO1 block	HCV core dimer	AI-2 QS modul	ALR inh
O=C(NCc1ccc(/C=c2\sc3n(c2=O)CCN=3)o1)C(=O)Nc1ccccc1	n	n	n	58.7	n	n
CCN(CC)CCNC(=O)c1ccc(NC(=O)COc2ccc3c(c2)CCC3)cc1	x	x	x	x	x	n
COc1ccc(-c2cc3ccc(O)cc3oc2=O)cc1	n	51	n	n	n	n
CC(C(=O)NC1C=CS(=O)(=O)C1)N1C(=O)/C(=C/c2cccc(Cl)c2)SC1=S (configuration not stated)	n	n	n	n	n	n
O=S(=O)(c1cccc(-c2n[nH]c(=S)n2C2CCCC2)c1)N1CCOCC1	n	n	n	n	n	n
COc1ccccc1Nc1c2c(nc3ccccc13)CCC2	n	n	x	n	n	99
Cc1ccc(C(=O)n2cnnc2N)cc1C	n	n	61	n	n	n
CC1CN(S(=O)(=O)c2cccc(C(=O)OCC(=O)c3cccs3)c2)CC(C)O1 (configuration not stated)	n	n	n	n	n	n
COc1ccc(-n2nc3c(c2NC(=O)CCl)CSC3)cc1	n	n	n	n	n	x

High-throughput results: PubChem BioAssay, several laboratories
